Results on nine molecules are retold here after publication PMC5824357 (RNA, 2018).

The target in experiment [1] is Dm CN9BD–CAF40 complex (Drosophila melanogaster) (UniProt Q7JVP2). Briefly: ITC. A general note: In ITC the heat of successive injections is recorded.
In experiment [2] the test system is F-Luc-5BoxB mRNA. Kind of experiment: Tethering assay in S2 cells, F-Luc-5BoxB reporter. In kind it is cell-based, Drosophila melanogaster. Conditions: for repression/degradation activity in tethering: λN-HA-tagged, S2 cells, harvested 3 days after transfection.
Experiment [3] has as its system Dm NOT1-CN9BD–CAF40 complex. Briefly: In vitro MBP pull-down, Dm CN9BD–CAF40. Type of experiment: binding, Drosophila melanogaster. The note with it: MBP-tagged proteins, amylose resin, 50 mM HEPES pH 7.5, 200 mM NaCl, 2 mM DTT, 1 h; SDS-PAGE, Coomassie. The essentials: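 Proteins were expressed in E. coli BL21 (DE3) Star overnight at 20°C. Tethered-protein constructs carried an N-terminal MBP tag and were purified by amylose resin, anion exchange and gel filtration. MBP (20 µg, negative control) or MBP fusion (40 µg) was incubated 1 h with equimolar purified CCR4–NOT modules plus amylose resin. Beads were washed five times and eluted with 25 mM maltose. Eluates were TCA-precipitated and analysed by SDS-PAGE/Coomassie.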

For experiment [4], the target named is T1, Hs NOT1 CN9BD–CAF40 complex (human, UniProt A5YKK6;Q92600). Briefly: crystal structure.
The target of experiment [5] is T2, Hs CAF40 (ARM domain, residues R19–E285) (human, UniProt Q92600 19-285). Briefly: crystal structure.
Experiment [6] concerns the target GST-tagged Hs CAF40 (ARM domain) (human, UniProt Q92600). Kind of experiment: pull-down.
The target of experiment [7] is T1, Hs NOT1 CN9BD–CAF40 complex. Kind of experiment: pull-down.
Experiment [8] deals with T2, Hs CAF40 (ARM domain, residues R19–E285). Briefly: crystal structure. This is another data set of the same source.
The test system of experiment [9] is F-Luc-5BoxB-A95C7-HhR. Kind of experiment: Tethering assay in S2 cells, F-Luc-5BoxB-A95C7-HhR reporter. Type of experiment: cell-based, Drosophila melanogaster.

Like-named read-outs stand apart in the source and are kept apart here. Ends that are not written are not given here. λN = λN tag that binds BoxB hairpins, for tethering; HA = not defined here

T1 sequence (Q92600 19-285, one chain of several): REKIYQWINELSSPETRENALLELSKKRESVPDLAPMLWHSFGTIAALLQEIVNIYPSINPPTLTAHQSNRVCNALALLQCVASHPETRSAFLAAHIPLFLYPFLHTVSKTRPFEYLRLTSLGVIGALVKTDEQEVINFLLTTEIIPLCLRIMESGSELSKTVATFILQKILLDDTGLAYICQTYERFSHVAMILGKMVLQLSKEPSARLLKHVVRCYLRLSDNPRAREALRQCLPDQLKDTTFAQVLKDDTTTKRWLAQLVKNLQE
T2 sequence (Q92600 19-285): as the sequence (Q92600 19-285, one chain of several) above
Sequence of GST-tagged Hs CAF40 (ARM domain) (Q92600 19-285): as the sequence (Q92600 19-285, one chain of several) above

As for “Bam CBM peptide (residues D13–E36) (from UniProt P22745 13-36)”, in experiment [1], the Kd (commonly a measure of binding affinity in units of concentration) was determined as 183 nM. “fragment D13–E36 fused to GST: λN-HA-GST-Bam 13–36 ({λN-HA-GST}-DDQQLDHNFKQMEEHLALMVEGNE; reading uncertain; UniProt P22745 13-36, looked up, fragment)”: the “repression/degradation activity in tethering” value in [2] is “sufficient to induce the repression and degradation of the F-Luc-5BoxB mRNA to a similar extent as full-length Bam”.

B1: ΔCBM: Bam Δ13–36 (protein)
chain: MLNARDVCPEGNNEDPRKATCEYEDTNEDGATCTSGVLSEIQENFGRLRLCDVTAPLLEFHGLDCLQQIQKRSRHFAFDGSPAKKSRSGGVLVTGPKQKQLQKENVWNRKSKGSASADNIEKLPITIEKLHMIGLHGDCLEHNAVLRLMNLFRSLHDHLTADLGFSRQNSMPSDYLFDMPVKSTMPKSLNVRYQLQVLCTKVERFLVQQRRTLEANRHFDFEKYDECDKLLKGFASYLDNFKLLLKPKMRNRNGNSGSNADKFHTQRMERLLIGLRDWIKAAHLSVHVFNWEMDLEHRYSGAMTESHKSLNERAILLSGAELRAAEARGISAEDLFIAQRYKLGGPIYCVLEQHEFLSALIANPETYFPPSVVAICGPQKLGAVSMEQPSASEEEFEETEEVPSSPPRHTGRVPRFRS
modifications: left off: MBP, N-terminal, kept
Consider B1, for which, in experiment [3], the interaction in pull-down entry is “abolished the interaction with the Dm CN9BD–CAF40 module in vitro”. Also, the “repression/degradation activity in tethering” value in experiment [2] is on record as “sufficient to abolish the repressive activity of Bam”.

B2: Bam CBM peptide (residues D13–E36) (peptide)
peptide: DDQQLDHNFKQMEEHLALMVEGNE
Regarding B2, the binding result in experiment [4] and in experiment [5] was “binds” in each case.

B3: MBP-tagged Bam CBM (domain or fragment)
chain: DDQQLDHNFKQMEEHLALMVEGNE
On to B3, for which the binding result in [6] and in [7] was “binds” throughout.

B4: Hs NOT1 CN9BD (residues V1351–L1588) (domain or fragment)
chain: VPPQPQYSYHDINVYSLAGLAPHITLNPTIPLFQAHPQLKQCVRQAIERAVQELVHPVVDRSIKIAMTTCEQIVRKDFALDSEESRMRIAAHHMMRNLTAGMAMITCREPLLMSISTNLKNSFASALRTASPQQREMMDQAAAQLAQDNCELACCFIQKTAVEKAGPEMDKRLATEFELRKHARQEGRRYCDPVVLTYQAERMPEQIRLKVGGVDPKQLAVYEEFARNVPGFLPTNDL
As to B4, the binding result in experiment [8] was “binds”.

B5: MBP-tagged full-length Bam (natural protein)
chain: MLNARDVCPEGNDDQQLDHNFKQMEEHLALMVEGNENEDPRKATCEYEDTNEDGATCTSGVLSEIQENFGRLRLCDVTAPLLEFHGLDCLQQIQKRSRHFAFDGSPAKKSRSGGVLVTGPKQKQLQKENVWNRKSKGSASADNIEKLPITIEKLHMIGLHGDCLEHNAVLRLMNLFRSLHDHLTADLGFSRQNSMPSDYLFDMPVKSTMPKSLNVRYQLQVLCTKVERFLVQQRRTLEANRHFDFEKYDECDKLLKGFASYLDNFKLLLKPKMRNRNGNSGSNADKFHTQRMERLLIGLRDWIKAAHLSVHVFNWEMDLEHRYSGAMTESHKSLNERAILLSGAELRAAEARGISAEDLFIAQRYKLGGPIYCVLEQHEFLSALIANPETYFPPSVVAICGPQKLGAVSMEQPSASEEEFEETEEVPSSPPRHTGRVPRFRS
B5: the binding result in experiment [7] was “binds”.

B6: Bam-N: Bam N-terminal fragment, residues 1–140 (protein, UniProt P22745 1-140, looked up, fragment)
chain: MLNARDVCPEGNDDQQLDHNFKQMEEHLALMVEGNENEDPRKATCEYEDTNEDGATCTSGVLSEIQENFGRLRLCDVTAPLLEFHGLDCLQQIQKRSRHFAFDGSPAKKSRSGGVLVTGPKQKQLQKENVWNRKSKGSAS
Regarding B6, the “repression of deadenylation-resistant reporter” value in [9] is reported as “repressed the expression of this reporter in S2 cells”. Besides, the “F-Luc-5BoxB mRNA degradation in DCP2-depleted cells” value in experiment [2] (DCP2 knockdown, DCP2 E361Q overexpressed) is reported as “impaired”. In [2] (DCP2 knockdown, DCP2 E361Q overexpressed, F-Luc activity), the “F-Luc activity in DCP2-depleted cells” value is given as “not restored”. Besides, in experiment [2] (NOT1-depleted S2 cells), the “F-Luc-5BoxB mRNA degradation after NOT1 depletion” value was “partially suppressed degradation of F-Luc-5BoxB mRNA”. Also, in experiment [2], the “repression/degradation activity in tethering” value is “retained the activity of the full-length protein”.

B7: Bam-C: Bam C-terminal fragment, residues 141–442 (protein, UniProt P22745 141-442, looked up, fragment)
chain: ADNIEKLPITIEKLHMIGLHGDCLEHNAVLRLMNLFRSLHDHLTADLGFSRQNSMPSDYLFDMPVKSTMPKSLNVRYQLQVLCTKVERFLVQQRRTLEANRHFDFEKYDECDKLLKGFASYLDNFKLLLKPKMRNRNGNSGSNADKFHTQRMERLLIGLRDWIKAAHLSVHVFNWEMDLEHRYSGAMTESHKSLNERAILLSGAELRAAEARGISAEDLFIAQRYKLGGPIYCVLEQHEFLSALIANPETYFPPSVVAICGPQKLGAVSMEQPSASEEEFEETEEVPSSPPRHTGRVPRFRS
As for B7, the “repression/degradation activity in tethering” value in experiment [2] was “strongly impaired”.
